From PubChem
A1 apoptosis 2: A1 inhibitors via caspase activation, primary screen, cell-based, luminescence, HTS, two replicates | MEF A1-2A-BIM cells, caspase-Glo luminescence, 3 h; percent of clofoctol response, DMSO zero | caspase activation, % (test concentration not listed) | 24,000 tested, under 10 active; in the data active = caspase activation above about 5.9%; inconclusive = no clear call, values can overlap the other calls; inactive = below about 2.2%
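Material: A1-2A-BIM-expressing MEF cells. Buffer or medium: RPMI-1640 plus 10% FBS. Incubation: cells settled overnight, compound exposure 3 h at 37 °C, 5% CO2. Signal: Caspase-Glo 3/7 luminescence, 1 h at room temperature.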
T cruzi HTS: inhibitors of intracellular Trypanosoma cruzi, primary screen, cell-based, plate reader, single point, set 2 | activity score (inhibition), % at 5.01 µM | AID 651903, 2012 | intracellular Trypanosoma cruzi in host cells | 22,000 compounds, 4.9% hits; in the data active = activity score above about 55%; inconclusive = no clear call, values can overlap the other calls;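 note: parasites and compound incubated about four days before reading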
INS-1E rescue: protection of INS-1E cells from cytokine death, primary screen, ATP luminescence, single point; INS-1E cytokine-induced death, 48 h; normalised: neutral wells 0, positive control 100; protection from cytokine-induced ATP loss, % at 10 µM; 20,000 compounds, 0.1% hits; AID 488910, 2010;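 active = mean replicate protection from cytokine-induced ATP loss at least 50% and at least 75% of replicates each reaching 50%; inconclusive = meets only one of the two criteria, mean or replicate share; inactive = fails both the mean and replicate share criteria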
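Assay system: INS-1E rat insulinoma cells. Amount: 8000 cells per well. Medium: phenol-red-free RPMI with 5% fetal bovine serum. Reagent: IL-1β, TNF-α and IFN-γ cytokine mix. Doses: one compound concentration, pin transfer. Schedule: 48 h co-treatment, 10 min post-lysis read. Detection: CellTiter-Glo luminescence measuring cellular ATP.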
Numbers stand for hits; . = inactive; ? = inconclusive; / = no result shown. Shown is part of a subset that was picked to be rich in hits.

SMILES	A1 apoptosis 2	T cruzi HTS	INS-1E rescue
C[C@@H]1CN([C@H](C)CO)C(=O)Cc2cc(NC(=O)C3CCCCC3)ccc2O[C@@H]1CN(C)Cc1ccc(-c2ccccc2)cc1	.	?	.
C[C@H]1CN([C@@H](C)CO)C(=O)c2cccc(NS(=O)(=O)c3ccccc3)c2O[C@H]1CN(C)Cc1ccc(C(F)(F)F)cc1	/	.	.
COc1ccc(CN(C)C[C@@H]2Oc3ccc(NC(=O)Nc4cccc5ccccc45)cc3CC(=O)N([C@@H](C)CO)C[C@@H]2C)cc1	.	.	.
C[C@@H]1CN([C@H](C)CO)C(=O)c2cccc(NC(=O)c3ccncc3)c2O[C@@H]1CN(C)CC1CCCCC1	.	.	.
C[C@@H]1CCCCO[C@@H](CN(C)CC2CCCCC2)[C@@H](C)CN([C@H](C)CO)C(=O)c2cc(NC(=O)Nc3cccc4ccccc34)ccc2O1	/	66.7	.
C[C@H](CO)N1C[C@H](C)[C@@H](CN(C)Cc2ccc(-c3ccccc3)cc2)Oc2ccc(NC(=O)Nc3ccc(F)cc3)cc2CC1=O	.	/	/
Cc1ccc(S(=O)(=O)Nc2ccc3c(c2)CC(=O)N([C@H](C)CO)C[C@@H](C)[C@@H](CN(C)Cc2ccc(Oc4ccccc4)cc2)O3)cc1	/	65	.
CNC[C@@H]1Oc2c(NS(=O)(=O)c3cccs3)cccc2C(=O)N([C@H](C)CO)C[C@@H]1C	.	.	.
C[C@@H]1CCCCO[C@H](CN(C)Cc2ccc3c(c2)OCO3)[C@@H](C)CN([C@@H](C)CO)C(=O)c2cc(NS(=O)(=O)c3ccc(F)cc3)ccc2O1	.	/	/
C[C@@H]1CN([C@H](C)CO)C(=O)c2cc(NC(=O)Nc3ccc(C(F)(F)F)cc3)ccc2O[C@H]1CN(C)S(=O)(=O)c1ccccc1	.	70	.
C[C@@H]1CCCCO[C@H](CN(C)S(=O)(=O)c2ccc(F)cc2)[C@@H](C)CN([C@H](C)CO)C(=O)c2cc(NC(=O)Nc3ccc4c(c3)OCO4)ccc2O1	.	.	.
COc1ccc(S(=O)(=O)Nc2ccc3c(c2)C(=O)N([C@@H](C)CO)C[C@H](C)[C@@H](CN(C)C(=O)Nc2c(C)noc2C)O3)cc1	/	.	.
C[C@@H]1CN([C@@H](C)CO)C(=O)Cc2cc(NC(=O)Nc3ccc(C(F)(F)F)cc3)ccc2O[C@@H]1CN(C)Cc1ccc2c(c1)OCO2	/	58	.
C[C@@H]1CN([C@H](C)CO)C(=O)Cc2cc(NC(=O)c3ccncc3)ccc2O[C@@H]1CN(C)Cc1ccc(-c2ccccc2)cc1	/	.	.
C[C@H]1CN([C@@H](C)CO)C(=O)c2cccc(NC(=O)NC3CCCCC3)c2O[C@@H]1CN(C)Cc1ccc(-c2ccccc2)cc1	.	.	.
C[C@@H]1CN([C@@H](C)CO)C(=O)Cc2cc(NC(=O)Nc3ccc(F)cc3)ccc2O[C@@H]1CN(C)Cc1ccc(C(F)(F)F)cc1	/	80	.
C[C@@H]1CN([C@H](C)CO)C(=O)Cc2cc(NC(=O)CCCCCC(=O)Nc3ccccc3N)ccc2O[C@H]1CN(C)Cc1ccc(C(F)(F)F)cc1	/	.	.
C[C@@H]1CCCCO[C@H](CN(C)C(=O)Nc2ccc(C(F)(F)F)cc2)[C@@H](C)CN([C@H](C)CO)C(=O)c2cc(NC(=O)Nc3ccc(F)cc3)ccc2O1	.	65	.
C[C@@H]1CCCCO[C@@H](CN(C)Cc2ccc(Cl)c(Cl)c2)[C@H](C)CN([C@@H](C)CO)C(=O)c2cc(NC(=O)CCC(F)(F)F)ccc2O1	.	/	/
C[C@H](CO)N1C[C@H](C)[C@@H](CN(C)C(=O)Nc2ccccc2)Oc2c(NC(=O)Nc3cccc4ccccc34)cccc2C1=O	/	68	.
C[C@H]1CN([C@@H](C)CO)C(=O)c2cc(NC(=O)Nc3ccc(C(F)(F)F)cc3)ccc2O[C@H]1CN(C)CC1CCCCC1	.	73	.
C[C@H](CO)N1C[C@H](C)[C@@H](CN(C)Cc2ccc(C(F)(F)F)cc2)Oc2c(NS(=O)(=O)c3ccccc3)cccc2C1=O	/	66	.
C[C@@H]1CN([C@@H](C)CO)C(=O)c2cccc(NC(=O)c3ccc(-c4nccs4)cc3)c2O[C@@H]1CN(C)C(=O)Nc1ccc(C(F)(F)F)cc1	.	66	.
C[C@@H]1CN([C@@H](C)CO)C(=O)c2cc(NC(=O)Cn3cnnn3)ccc2O[C@@H]1CN(C)CC1CC1	.	.	.
CNC[C@H]1Oc2ccc(NS(=O)(=O)c3cccs3)cc2CC(=O)N([C@H](C)CO)C[C@@H]1C	.	/	/
SMILES	A1 apoptosis 2	T cruzi HTS	INS-1E rescue
COc1ccc(NC(=O)Nc2ccc3c(c2)C(=O)N([C@@H](C)CO)C[C@@H](C)[C@@H](CN(C)Cc2ccc(C(F)(F)F)cc2)OCCCC[C@H](C)O3)cc1	.	/	/
COc1ccc(COCC23N=C4SCc5ccccc5C(=O)N4[C@H](c4ccccc4O2)[C@H]3CO)cc1	.	/	/
COc1ccc(NC(=O)N(C)C[C@@H]2OCCCC[C@@H](C)Oc3ccc(NC(=O)c4ccncc4)cc3C(=O)N([C@@H](C)CO)C[C@H]2C)cc1	.	/	/
C[C@@H]1CCCCO[C@H](CN(C)S(=O)(=O)c2cn(C)cn2)[C@H](C)CN([C@@H](C)CO)C(=O)c2cc(NC(=O)Nc3ccccc3)ccc2O1	.	/	/
CC(C)NC(=O)Nc1ccc2c(c1)C(=O)N([C@H](C)CO)C[C@@H](C)[C@@H](CN(C)S(=O)(=O)c1cn(C)cn1)O2	/	.	.
Cc1ccc(S(=O)(=O)N(C)C[C@H]2Oc3ccc(NC(=O)Nc4ccc(C(F)(F)F)cc4)cc3CC(=O)N([C@@H](C)CO)C[C@H]2C)cc1	.	58	.
COc1ccc(NC(=O)N(C)C[C@@H]2Oc3ncc(-c4ccc(OC)cc4)cc3C(=O)N([C@H](C)CO)C[C@@H]2C)cc1	/	.	/
CC(C)NC(=O)N(C)C[C@@H]1Oc2ccc(NC(=O)Cc3ccccc3)cc2CC(=O)N([C@H](C)CO)C[C@@H]1C	.	.	.
COc1ccc(S(=O)(=O)Nc2ccc3c(c2)C(=O)N([C@H](C)CO)C[C@H](C)[C@@H](CN(C)Cc2ccc(Cl)c(Cl)c2)OCCCC[C@H](C)O3)cc1	.	/	/
C[C@@H]1CN([C@@H](C)CO)C(=O)c2cccc(NC(=O)C3CCCCC3)c2O[C@@H]1CN(C)S(=O)(=O)c1ccc(Cl)cc1	.	.	.
C[C@H]1CN([C@@H](C)CO)C(=O)c2cc(NC(=O)Nc3ccc(C(F)(F)F)cc3)ccc2O[C@@H]1CN(C)Cc1ccncc1	/	.	.
C[C@@H]1CCCCO[C@@H](CN(C)CC2CCCCC2)[C@@H](C)CN([C@H](C)CO)C(=O)c2cc(NC(=O)Nc3ccc(C(F)(F)F)cc3)ccc2O1	/	73	.
Cc1cc(C(=O)Nc2cccc3c2O[C@H](CN(C)C(=O)NC2CCCCC2)[C@@H](C)CN([C@@H](C)CO)C3=O)n(C)n1	.	.	.
COc1ccc(NC(=O)Nc2ccc3c(c2)CC(=O)N([C@H](C)CO)C[C@H](C)[C@H](CN(C)Cc2ccc(-c4ccccc4)cc2)O3)cc1	.	.	.
C[C@@H]1CCCCO[C@@H](CN(C)Cc2ccccc2)[C@@H](C)CN([C@@H](C)CO)C(=O)c2cc(NS(=O)(=O)c3ccccc3)ccc2O1	.	/	/
C[C@H](CO)N1C[C@H](C)[C@H](CN(C)Cc2cccc(C(F)(F)F)c2)Oc2ncc(-c3cccc(C(F)(F)F)c3)cc2C1=O	.	89	/
